Test results reported in article PMC3644855 (Nuclear medicine and biology, 2009).
Where “and” joins values, the source holds several entries; their conditions need not be identical. Identical values can stand only once. Like-named read-outs stand apart in the source and are kept apart here. Each block holds one compound with its values, some of them ahead of it.

Columns and labels:
[1] = type: in vivo; conditions: rat i.v., LC/MS
How it was run: (§1)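 Male Sprague-Dawley rats (220–260 g, 3 per group), awake, got i.v. 0.5–1 mCi 18F-labelled test compound in 100 μL, carrying 1, 11 or 18 nmol unlabelled compound; killed at 5 or 30 min. Dissected brain regions and plasma, spiked with internal standard, homogenized at pH 12.5, extracted with hexane:ethyl acetate (4:1), dried and redissolved in 50% CH3CN. Analysed by UPLC-Q-TOF (positive ESI) against matrix calibration, triplicate. DUR = %ID/g × body weight/100.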

5-HT1A receptor [2] = target: T1, 5-HT1A receptor (Rattus norvegicus, UniProt P19327); experiment: Brain tissue specific binding ratio [; type: in vivo
T1 sequence (P19327 1-422): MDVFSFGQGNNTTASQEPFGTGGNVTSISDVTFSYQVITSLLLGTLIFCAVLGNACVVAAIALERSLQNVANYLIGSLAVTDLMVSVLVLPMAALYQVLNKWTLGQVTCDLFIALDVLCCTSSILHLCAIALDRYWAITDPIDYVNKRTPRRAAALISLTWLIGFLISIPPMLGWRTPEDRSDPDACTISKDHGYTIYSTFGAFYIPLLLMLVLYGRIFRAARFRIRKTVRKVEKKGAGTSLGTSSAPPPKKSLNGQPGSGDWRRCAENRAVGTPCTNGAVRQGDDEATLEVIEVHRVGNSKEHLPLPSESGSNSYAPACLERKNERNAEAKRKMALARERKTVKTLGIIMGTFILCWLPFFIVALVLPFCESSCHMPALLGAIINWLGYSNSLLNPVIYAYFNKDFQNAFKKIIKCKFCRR
How it was run: as §1

[3] = type: in vivo; conditions: rat i.v., Radioactivity
How it was run: (§2)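 Awake male Sprague-Dawley rats (220–260 g, 3 per group) got i.v. 0.5–1 mCi 18F-labelled test compound in 100 μL, containing 1, 11 or 18 nmol unlabelled compound. Killed 5 or 30 min later. Caudate, thalamus, hippocampus, brain stem, cerebellum, cortex and plasma (0.05–0.4 g) weighed and radioactivity-counted. Uptake given as DUR = %ID/g × body weight/100.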

5-HT1A receptor [4] = target: T1, 5-HT1A receptor; experiment: Brain tissue specific binding ratio [; type: in vivo; conditions: rat i.v., Radioactivity
How it was run: as §2

[5] = rat i.v., 1 nmol, 30 min, LC/MS
[6] = rat i.v., 11 nmol, 30 min, LC/MS
[7] = rat i.v., 18 nmol, 30 min, LC/MS

hippocampus uptake (DUR) ([1]; 17 nmol, 30 min, hippocampus): 0.53 | Specific binding ratio [(DURtissue/DURCb)−1] Hippocampus (5-HT1A receptor [2]; rat i.v., 1 nmol, 5 min, LC/MS): 2.30 and 2.30±0.42 | Specific binding ratio [(DURtissue/DURCb)−1] brain stem (5-HT1A receptor [2]; rat i.v., 1 nmol, 5 min, LC/MS): 0.75±0.35 | Specific binding ratio [(DURtissue/DURCb)−1] caudate (5-HT1A receptor [2]; rat i.v., 1 nmol, 5 min, LC/MS): 0.30±0.13 | Specific binding ratio [(DURtissue/DURCb)−1] cortex (5-HT1A receptor [2]; rat i.v., 1 nmol, 5 min, LC/MS): 1.34±0.27 | Specific binding ratio [(DURtissue/DURCb)−1] thalamus (5-HT1A receptor [2]; rat i.v., 1 nmol, 5 min, LC/MS): 0.84±0.30 | Specific binding ratio [(DURtissue/DURCb)−1] Hippocampus (5-HT1A receptor [2]; [5]): 5.87 and 5.87±0.56 | Specific binding ratio [(DURtissue/DURCb)−1] brain stem (5-HT1A receptor [2]; [5]): 1.99±0.53 | Specific binding ratio [(DURtissue/DURCb)−1] caudate (5-HT1A receptor [2]; [5]): 0.95±0.06 | Specific binding ratio [(DURtissue/DURCb)−1] cortex (5-HT1A receptor [2]; [5]): 2.29±0.06 | Specific binding ratio [(DURtissue/DURCb)−1] thalamus (5-HT1A receptor [2]; [5]): 1.58±0.58 | Specific binding ratio [(DURtissue/DURCb)−1] Hippocampus (5-HT1A receptor [2]; [6]): 2.43 and 2.43±0.35 | Specific binding ratio [(DURtissue/DURCb)−1] brain stem (5-HT1A receptor [2]; [6]): 0.42±0.33 | Specific binding ratio [(DURtissue/DURCb)−1] caudate (5-HT1A receptor [2]; [6]): 0.65±0.31 | Specific binding ratio [(DURtissue/DURCb)−1] cortex (5-HT1A receptor [2]; [6]): 1.26±0.28 | Specific binding ratio [(DURtissue/DURCb)−1] thalamus (5-HT1A receptor [2]; [6]): 0.78±0.29 | specific binding ratio hippocampus (5-HT1A receptor [2]; rat i.v., 17 nmol, 30 min, hippocampus, LC/MS): 2.42 | Specific binding ratio [(DURtissue/DURCb)−1] Hippocampus (5-HT1A receptor [2]; [7]): 2.42±0.28 | Specific binding ratio [(DURtissue/DURCb)−1] brain stem (5-HT1A receptor [2]; [7]): 0.93±0.13 | Specific binding ratio [(DURtissue/DURCb)−1] caudate (5-HT1A receptor [2]; [7]): 0.67±0.31 | Specific binding ratio [(DURtissue/DURCb)−1] cortex (5-HT1A receptor [2]; [7]): 1.61±0.39 | Specific binding ratio [(DURtissue/DURCb)−1] thalamus (5-HT1A receptor [2]; [7]): 0.91±0.14 | saturability of binding with increasing mass dose (5-HT1A receptor [2]; rat, 1, 11 and 18 nmol mass doses, hippocampus): demonstrates saturability of binding
Compound: COc1ccccc1N1CCN(CCN(C(=O)c2ccc(F)cc2)c2ncccn2)CC1 [FPWAY, 4-Fluoro-N-{2-[4-(2-methoxyphenyl)-1-piperazinyl]ethyl}-N-(2-pyrimidinyl)benzamide]
DUR Hippocampus ([1]; 1 nmol, 5 min): 4.28 %ID/g * body weight/100 and 4.28±0.35 %ID/g * body weight/100 | DUR brain stem ([1]; 1 nmol, 5 min): 2.36±0.35 %ID/g * body weight/100 | DUR caudate ([1]; 1 nmol, 5 min): 1.70±0.30 %ID/g * body weight/100 | DUR cerebellum ([1]; 1 nmol, 5 min): 1.31±0.21 %ID/g * body weight/100 | DUR cortex ([1]; 1 nmol, 5 min): 3.10±0.78 %ID/g * body weight/100 | DUR plasma ([1]; 1 nmol, 5 min): 0.49±0.17 %ID/g * body weight/100 | DUR thalamus ([1]; 1 nmol, 5 min): 2.39±0.45 %ID/g * body weight/100 | DUR Hippocampus ([1]; 1 nmol, 30 min): 2.20 %ID/g * body weight/100 and 2.20±0.38 %ID/g * body weight/100 | DUR brain stem ([1]; 1 nmol, 30 min): 0.98±0.05 %ID/g * body weight/100 | DUR caudate ([1]; 1 nmol, 30 min): 0.60±0.04 %ID/g * body weight/100 | DUR cerebellum ([1]; 1 nmol, 30 min): 0.32±0.08 %ID/g * body weight/100 | DUR cortex ([1]; 1 nmol, 30 min): 1.06±0.25 %ID/g * body weight/100 | DUR plasma ([1]; 1 nmol, 30 min): 0.21±0.07 %ID/g * body weight/100 | DUR thalamus ([1]; 1 nmol, 30 min): 0.81±0.02 %ID/g * body weight/100 | DUR Hippocampus ([1]; 11 nmol, 30 min): 0.79 %ID/g * body weight/100 and 0.79±0.08 %ID/g * body weight/100 | DUR brain stem ([1]; 11 nmol, 30 min): 0.32±0.05 %ID/g * body weight/100 | DUR caudate ([1]; 11 nmol, 30 min): 0.38±0.06 %ID/g * body weight/100 | DUR cerebellum ([1]; 11 nmol, 30 min): 0.23±0.03 %ID/g * body weight/100 | DUR cortex ([1]; 11 nmol, 30 min): 0.52±0.05 %ID/g * body weight/100 | DUR plasma ([1]; 11 nmol, 30 min): 0.13±0.02 %ID/g * body weight/100 | DUR thalamus ([1]; 11 nmol, 30 min): 0.41±0.08 %ID/g * body weight/100 | DUR Hippocampus ([1]; 18 nmol, 30 min): 0.53±0.03 %ID/g * body weight/100 | DUR brain stem ([1]; 18 nmol, 30 min): 0.30±0.05 %ID/g * body weight/100 | DUR caudate ([1]; 18 nmol, 30 min): 0.25±0.08 %ID/g * body weight/100 | DUR cerebellum ([1]; 18 nmol, 30 min): 0.16±0.02 %ID/g * body weight/100 | DUR cortex ([1]; 18 nmol, 30 min): 0.41±0.18 %ID/g * body weight/100 | DUR plasma ([1]; 18 nmol, 30 min): 0.33±0.11 %ID/g * body weight/100 | DUR thalamus ([1]; 18 nmol, 30 min): 0.30±0.04 %ID/g * body weight/100

Specific binding ratio [(DURtissue/DURCb)−1] Hippocampus (5-HT1A receptor [4]; 1 nmol, 5 min): 1.95±0.45 | Specific binding ratio [(DURtissue/DURCb)−1] brain stem (5-HT1A receptor [4]; 1 nmol, 5 min): 0.63±0.08 | Specific binding ratio [(DURtissue/DURCb)−1] caudate (5-HT1A receptor [4]; 1 nmol, 5 min): 0.38±0.06 | Specific binding ratio [(DURtissue/DURCb)−1] cortex (5-HT1A receptor [4]; 1 nmol, 5 min): 1.41±0.13 | Specific binding ratio [(DURtissue/DURCb)−1] thalamus (5-HT1A receptor [4]; 1 nmol, 5 min): 0.64±0.04 | Specific binding ratio [(DURtissue/DURCb)−1] Hippocampus (5-HT1A receptor [4]; 1 nmol, 30 min): 5.38±0.23 | Specific binding ratio [(DURtissue/DURCb)−1] brain stem (5-HT1A receptor [4]; 1 nmol, 30 min): 1.12±0.06 | Specific binding ratio [(DURtissue/DURCb)−1] caudate (5-HT1A receptor [4]; 1 nmol, 30 min): 0.53±0.17 | Specific binding ratio [(DURtissue/DURCb)−1] cortex (5-HT1A receptor [4]; 1 nmol, 30 min): 2.04±0.18 | Specific binding ratio [(DURtissue/DURCb)−1] thalamus (5-HT1A receptor [4]; 1 nmol, 30 min): 1.29±0.13 | Specific binding ratio [(DURtissue/DURCb)−1] Hippocampus (5-HT1A receptor [4]; 11 nmol, 30 min): 2.72±0.37 | Specific binding ratio [(DURtissue/DURCb)−1] brain stem (5-HT1A receptor [4]; 11 nmol, 30 min): 0.68±0.14 | Specific binding ratio [(DURtissue/DURCb)−1] caudate (5-HT1A receptor [4]; 11 nmol, 30 min): 0.33±0.06 | Specific binding ratio [(DURtissue/DURCb)−1] cortex (5-HT1A receptor [4]; 11 nmol, 30 min): 1.26±0.11 | Specific binding ratio [(DURtissue/DURCb)−1] thalamus (5-HT1A receptor [4]; 11 nmol, 30 min): 0.70±0.12 | Specific binding ratio [(DURtissue/DURCb)−1] Hippocampus (5-HT1A receptor [4]; 18 nmol, 30 min): 2.57±0.21 | Specific binding ratio [(DURtissue/DURCb)−1] brain stem (5-HT1A receptor [4]; 18 nmol, 30 min): 0.85±0.26 | Specific binding ratio [(DURtissue/DURCb)−1] caudate (5-HT1A receptor [4]; 18 nmol, 30 min): 0.63±0.34 | Specific binding ratio [(DURtissue/DURCb)−1] cortex (5-HT1A receptor [4]; 18 nmol, 30 min): 1.81±0.83 | Specific binding ratio [(DURtissue/DURCb)−1] thalamus (5-HT1A receptor [4]; 18 nmol, 30 min): 0.90±0.13
Compound: COc1ccccc1N1CCN(CCN(C(=O)c2ccc(F)cc2)c2ncccn2)CC1 [[^18F]FPWAY, 4-Fluoro-N-{2-[4-(2-methoxyphenyl)-1-piperazinyl]ethyl}-N-(2-pyrimidinyl)benzamide]
DUR Hippocampus ([3]; 1 nmol, 5 min): 4.50 %ID/g * body weight/100 and 4.50±0.41 %ID/g * body weight/100 | DUR brain stem ([3]; 1 nmol, 5 min): 2.53±0.48 %ID/g * body weight/100 | DUR caudate ([3]; 1 nmol, 5 min): 2.14±0.27 %ID/g * body weight/100 | DUR cerebellum ([3]; 1 nmol, 5 min): 1.55±0.24 %ID/g * body weight/100 | DUR cortex ([3]; 1 nmol, 5 min): 3.75±0.74 %ID/g * body weight/100 | DUR thalamus ([3]; 1 nmol, 5 min): 2.54±0.43 %ID/g * body weight/100 | DUR Hippocampus ([3]; 1 nmol, 30 min): 2.34±0.22 %ID/g * body weight/100 | DUR brain stem ([3]; 1 nmol, 30 min): 0.78±0.08 %ID/g * body weight/100 | DUR caudate ([3]; 1 nmol, 30 min): 0.56±0.01 %ID/g * body weight/100 | DUR cerebellum ([3]; 1 nmol, 30 min): 0.36±0.05 %ID/g * body weight/100 | DUR cortex ([3]; 1 nmol, 30 min): 1.12±0.18 %ID/g * body weight/100 | DUR thalamus ([3]; 1 nmol, 30 min): 0.84±0.06 %ID/g * body weight/100 | DUR Hippocampus ([3]; 11 nmol, 30 min): 0.83±0.03 %ID/g * body weight/100 | DUR brain stem ([3]; 11 nmol, 30 min): 0.37±0.05 %ID/g * body weight/100 | DUR caudate ([3]; 11 nmol, 30 min): 0.30±0.02 %ID/g * body weight/100 | DUR cerebellum ([3]; 11 nmol, 30 min): 0.22±0.02 %ID/g * body weight/100 | DUR cortex ([3]; 11 nmol, 30 min): 0.50±0.04 %ID/g * body weight/100 | DUR thalamus ([3]; 11 nmol, 30 min): 0.38±0.02 %ID/g * body weight/100 | DUR Hippocampus ([3]; 18 nmol, 30 min): 0.53±0.02 %ID/g * body weight/100 | DUR brain stem ([3]; 18 nmol, 30 min): 0.27±0.03 %ID/g * body weight/100 | DUR caudate ([3]; 18 nmol, 30 min): 0.24±0.04 %ID/g * body weight/100 | DUR cerebellum ([3]; 18 nmol, 30 min): 0.15±0.01 %ID/g * body weight/100 | DUR cortex ([3]; 18 nmol, 30 min): 0.41±0.13 %ID/g * body weight/100 | DUR thalamus ([3]; 18 nmol, 30 min): 0.28±0.02 %ID/g * body weight/100
